Test results from ChEMBL document CHEMBL4706606, “Re-evaluating pretomanid analogues for Chagas disease: Hit-to-lead studies reveal both in vitro and in vivo trypanocidal efficacy” (Eur J Med Chem, 2020).
pIC50: −log10 of the molar value. In brackets after ≈: the same amount, converted by molar mass. Activity calls are given as the source filed them. The rule behind the calls is not given here.

Legend:
[1] = Selectivity index, ratio of IC50 for cytotoxicity against rat L6 cells to IC50 for antitrypanosomal activity against Trypanosoma cruzi Tulahuen strain C2C4 amastigotes infected in rat L6 cells
L6 = assay: Cytotoxicity against rat L6 cells assessed as reduction in cell viability incubated for 72 hrs by alamar blue assay; type: ADME, cell-based; details: L6, 72 h
Trypanosoma cruzi [2] = assay: Antitrypanosomal activity against Trypanosoma cruzi Tulahuen strain C2C4 amastigotes infected in rat L6 cells assessed as inhibition of parasite growth incubated for 96 hrs by chlorophenol red-fl-D-galactopyranoside based colorimetric analysis; type: functional, organism-based; details: for pIC50: Tulahuen strain C2C4, L6, 96 h; for IC90: Tulahuen strain C2C4, L6, time 96 hrs
Method in brief: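 Tulahuen strain TcVI T. cruzi expressing β-galactosidase, grown in L6 rat skeletal myoblast host cells. IC50/IC90 growth inhibition. Each value is the mean of ≥2 independent determinations using fresh sample stock.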

[3] = Kinetic solubility of compound in water sonicated for 15 mins by HPLC analysis
[4] = Kinetic solubility of compound in 0.1M HCl at pH 1 sonicated for 15 mins by HPLC analysis; type: physicochemical; details: read-out: Kinetic_solubility
Method in brief: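 Solid mixed with 0.1 M HCl to a nominal 2 mM, sonicated 15 min, centrifuged 6 min. Supernatant diluted 2-fold and analysed by HPLC. Kinetic solubility from peak area against a DMSO standard solution.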

[5] = Metabolic stability in CD-1 mouse liver microsomes assessed as parent compound remaining incubated for 1 hr; type: ADME, Microsome
Method in brief: (§1)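 Pooled human or CD-1 mouse liver microsomes at 0.4 mg/mL microsomal protein. Percent parent remaining after 1 h incubation.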

[6] = Inhibition of Trypanosoma cruzi Tulahuen C4 strain CYP51 expressed in Escherichia coli by fluorescence based assay
[7] = Selectivity index, ratio of IC50 for cytotoxicity against rat 3T3 cells to IC50 for antitrypanosomal activity against Trypanosoma cruzi Tulahuen strain C2C4 amastigotes infected in rat 3T3 cells
[8] = Cytotoxicity against rat 3T3 cells assessed as reduction in cell viability incubated for 72 hrs by alamar blue assay; type: ADME, cell-based; details: NIH3T3, 72 h
[9] = Metabolic stability in human liver microsomes assessed as parent compound remaining incubated for 1 hr; type: ADME, Microsome; details: read-out: Stabilty; method in brief: as §1
Trypanosoma cruzi [10] = assay: Antitrypanosomal activity against Trypanosoma cruzi Tulahuen strain C2C4 amastigotes infected in […] cells assessed as reduction in parasite growth incubated for 48 hrs by chlorophenol red-fl-D-galactopyranoside based colorimetric analysis relative to control; type: functional
Trypanosoma cruzi [11] = assay: Antitrypanosomal activity against Trypanosoma cruzi Tulahuen strain C2C4 amastigotes infected in […] cells assessed as reduction in parasite growth incubated for 48 hrs by chlorophenol red-fl-D-galactopyranoside based colorimetric analysis; type: functional, organism-based; details: for pIC50: Tulahuen strain C2C4, NIH3T3, 48 h; for IC90: Tulahuen strain C2C4, NIH3T3, time 48 hrs
Trypanosoma cruzi [12] = assay: Antitrypanosomal activity against Trypanosoma cruzi Y strain amastigotes infected in U2OS cells assessed as inhibition of parasite growth at […] by image-based assay relative to control
Trypanosoma cruzi [13] = assay: Antitrypanosomal activity against bloodstream trypomastigotes form of Trypanosoma cruzi CL Brener infected in BALB/c mouse assessed as reduction in parasitemia at 100 mg/kg, po qd administered for 5 days starting from day 114 post infection followed by cyclophosphamide induced immunosuppression on days 135, 139 and 143 post infection and measured for 149 days by bioluminescence analysis; type: functional, organism-based; details: time 5.0 day
Method in brief: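 Female BALB/c mice, 8 weeks old, ~18 g, 5 per group. Infected i.p. with 10^3 bloodstream trypomastigotes of bioluminescent CL Brener (pTRIX2-RE9h). From day 114 p.i., oral dosing once daily for 5 days: reference drugs at 100 mg/kg in HPMC-SV with 5% DMSO, PEG400 vehicle at 50 mg/kg. Cyclophosphamide 200 mg/kg i.p. on days 135, 139 and 143. Final imaging day 149. Ex vivo organ bioluminescence days 149-151.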

Trypanosoma cruzi [14] = assay: Antitrypanosomal activity against Trypanosoma cruzi amastigotes assessed as inhibition of parasite growth at 10 ug/ml relative to control
[15] = Half life in human liver microsomes incubated for 60 mins
Trypanosoma cruzi [16] = assay: (§2) Antitrypanosomal activity against bloodstream trypomastigotes form of Trypanosoma cruzi Tulahuen strain C2C4 infected in Swiss mouse assessed as reduction in parasitemia at 20 mg/kg, po qd administered for 20 days starting from day 8 post infection and measured for 28 days by neubauer haemocytometer based microscopic analysis; type: functional, organism-based; details: time 20.0 day
Method in brief: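 Female Swiss mice, 5 per group, infected intraperitoneally with 5 x 10⁴ bloodstream trypomastigotes (Tulahuen). Oral dosing once daily for 20 days from day 8 p.i., with the commercial formulation diluted in water for injection. Tail blood (3 μL) taken on days 8 (predose), 9, 12, 14, 16, 19, 21 and 28 p.i., diluted 1:10 in red cell lysis buffer and counted by haemocytometer.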

Trypanosoma cruzi [17] = assay: as §2, with “infection followed by cyclophosphamide induced immunosuppression […]” for “infection”, “51” for “28”; type: functional, organism-based; details: time 20.0 day
Method in brief: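 Same infection (female Swiss mice, 5 x 10⁴ trypomastigotes ip) and 20-day oral course from day 8 p.i. After 10 days' rest, mice with very low or undetectable parasitemia got three cycles of cyclophosphamide, 50 mg/kg ip daily for 4 days then 3 days' rest, starting day 37 p.i. Blood parasitemia checked on days 37, 44, 51 and 58 p.i. by haemocytometer, with PCR detection also used.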

Trypanosoma cruzi [18] = assay: Antitrypanosomal activity against Trypanosoma cruzi Y strain amastigotes infected in U2OS cells assessed as inhibition of parasite growth at 3.3 ug/ml by image-based assay relative to control

Row | Structure (SMILES) | selectivity ratio [1] | pIC50 (L6) | pIC50 (Trypanosoma cruzi [2]) | IC90 (Trypanosoma cruzi [2]) [nM] | solubility kinetic at 0.25 h [3] [µg/mL] | pIC50 [6] | selectivity ratio ([7]; 3T3 cells) | pIC50 [8] | %max (Trypanosoma cruzi [10]) [%] | pIC50 (Trypanosoma cruzi [11]) | IC90 (Trypanosoma cruzi [11]) [nM] | other results
1 | O=[N+]([O-])c1cn2c(n1)OC[C@H](OCc1ccc(-c3ccc(C(F)(F)F)cc3Cl)cn1)C2 | 75 | 4.30 | 6.17 | 2900 | 1 (≈ 2.2 µM) | – | – | – | – | – | – | solubility kinetic at 0.25 h [4]: 299 µg/mL (≈ 657 µM)
2 | CC1(COc2ccc(OC(F)(F)F)cc2)CCn2nc([N+](=O)[O-])nc2O1 (stereo unspecified) | – | – | – | – | 9.5 (≈ 25.4 µM) | < 5.00 | > 168 | < 4.43 | 96 | 6.66 | 850 | remaining at 1 h [5]: 92%; remaining at 1 h [9]: 91%
3 | O=[N+]([O-])c1nc2n(n1)C[C@H](O)CO2 | > 63 | < 4.00 | 5.80 | 6300 | 8750 (≈ 47000 µM) | – | – | – | – | – | – | inhibition at […] (Trypanosoma cruzi [12]): 58%
4 | O=[N+]([O-])c1cn2c(n1)OC[C@H](OCC#Cc1ccc(-c3ccc(C(F)(F)F)cc3)cn1)C2 | – | – | – | – | 0.68 (≈ 1.53 µM) | < 5.00 | > 137 | < 4.43 | 95 | 6.57 | 1700 | remaining at 1 h [5]: 76%; solubility kinetic at 0.25 h [4]: 7.6 µg/mL (≈ 17.1 µM); remaining at 1 h [9]: 58%
5 | CC1(COc2ccc(OC(F)(F)F)cc2)Cn2ccnc2O1 (stereo unspecified) | – | – | – | – | – | 6.80 | > 16 | < 4.14 | 80 | 5.33 | 10000 | –
6 | O=[N+]([O-])c1cn2c(n1)OC[C@H](OCc1ccc(-c3ccc(C(F)(F)F)cc3Cl)cc1)C2 | 116 | 4.54 | 6.60 | 710 | < 0.1 | 5.12 | > 132 | < 4.43 | 100 | 6.55 | 410 | remaining at 1 h [5]: 83%; remaining at 1 h [9]: 76%
7 | O=[N+]([O-])c1cn2c(n1)OC[C@H](OCc1ccc(-c3ccc(OC(F)(F)F)cc3Cl)cc1)C2 | 104 | 4.60 | 6.62 | 1100 | < 0.1 | < 5.00 | > 65 | < 4.43 | 99 | 6.24 | 1000 | remaining at 1 h [5]: 76%; remaining at 1 h [9]: 85%
8 | O=C(Cn1ccnc1[N+](=O)[O-])NCc1ccccc1 [BENZNIDAZOLE] | – | – | – | – | – | < 5.00 | > 11 | < 3.90 | 101 | 4.92 | 37000 | Activity (Trypanosoma cruzi [13]): Active
9 | CC1(COc2ccc(OC(F)(F)F)cc2)Cn2nc([N+](=O)[O-])nc2O1 (stereo unspecified) | – | – | – | – | – | < 5.00 | > 101 | < 4.14 | 96 | 6.14 | 2100 | –
10 | CSc1ccc(OCc2ncc([N+](=O)[O-])n2C)cc1 | – | – | – | – | – | – | – | – | – | – | – | Activity (Trypanosoma cruzi [13]): Active
11 | O=[N+]([O-])c1cn2c(n1)OC[C@H](OCC#Cc1ccc(-c3ccc(OC(F)(F)F)cc3)cn1)C2 | – | – | – | – | < 0.1 | < 5.00 | > 55 | < 4.43 | 94 | 6.17 | 2200 | remaining at 1 h [5]: 74%; solubility kinetic at 0.25 h [4]: 3 µg/mL (≈ 6.52 µM); remaining at 1 h [9]: 68%
12 | O=[N+]([O-])c1cn2c(n1)[S+]([O-])CC(OCc1ccc(COc3ccccc3)cc1)C2 (stereo unspecified) | > 2860 | < 4.00 | 7.46 | 89 | 0.44 (≈ 1.06 µM) | – | – | – | – | – | – | inhibition at 10 µg/mL (Trypanosoma cruzi [14]): 89%; half-life at 1 h [15]: 2.6 h
13 | O=[N+]([O-])c1cn2c(n1)S(=O)(=O)CC(OCc1ccc(COc3ccccc3)cc1)C2 (stereo unspecified) | > 357 | < 4.00 | 6.55 | 440 | 0.13 (≈ 0.303 µM) | – | – | – | – | – | – | inhibition at 10 µg/mL (Trypanosoma cruzi [14]): 95%; half-life at 1 h [15]: 1.72 h
14 | CC[C@@H]([C@H](C)O)n1ncn(-c2ccc(N3CCN(c4ccc(OC[C@@H]5CO[C@@](Cn6cncn6)(c6ccc(F)cc6F)C5)cc4)CC3)cc2)c1=O [POSACONAZOLE] | – | – | – | – | – | 7.28 | > 833 | < 6.00 | 85 | 8.92 | 4.9 | Activity (Trypanosoma cruzi [16]): Active; Activity (Trypanosoma cruzi [17]): Active
15 | O=[N+]([O-])c1cn2c(n1)OCC(COc1ccc(-c3ccc(F)cc3)cn1)C2 (stereo unspecified) | > 4540 | < 4.00 | 7.66 | 190 | 1.1 (≈ 2.97 µM) | – | – | – | – | – | – | inhibition at […] (Trypanosoma cruzi [12]): 29%
16 | CC1(COc2ccc(-c3ccc(F)cc3)cn2)CCn2cc([N+](=O)[O-])nc2O1 (stereo unspecified) | – | – | – | – | – | – | – | – | – | – | – | inhibition at 3.3 µg/mL (Trypanosoma cruzi [18]): 50%
17 | O=[N+]([O-])c1cn2c(n1)OC[C@@H](OCc1cccc(-c3cccc(OC(F)(F)F)c3)c1)C2 | – | 4.89 | < 5.00 | > 10000 | – | – | – | – | – | – | – | inhibition at 10 µg/mL (Trypanosoma cruzi [14]): 65%
18 | O=[N+]([O-])c1nc2n(n1)C[C@H](OCc1ccc(OCc3ccccc3)cc1)CO2 | > 2130 | < 4.00 | 7.33 | 130 | 0.18 (≈ 0.471 µM) | – | – | – | – | – | – | inhibition at 10 µg/mL (Trypanosoma cruzi [14]): 12%
19 | CC1CS(=O)(=O)CCN1/N=C/c1ccc([N+](=O)[O-])o1 (stereo unspecified) [NIFURTIMOX] | – | – | – | – | – | < 5.00 | – | < 3.90 | 99 | 5.68 | 4600 | selectivity ratio [7]: > 60; Activity (Trypanosoma cruzi [13]): Active
20 | O=[N+]([O-])c1cn2c(n1)OC(COc1ccc(-c3ccc(F)nc3)cc1)CC2 (stereo unspecified) | > 5560 | < 4.00 | 7.74 | 44 | – | < 5.00 | > 500 | < 4.43 | 98 | 7.13 | 330 | –
21 | CC1(COc2ccc(OC(F)(F)F)cc2)CCn2cc([N+](=O)[O-])nc2S1(=O)=O (stereo unspecified) | > 143 | < 4.00 | 6.15 | 1600 | 1.1 (≈ 2.61 µM) | < 5.00 | > 28 | < 4.43 | 101 | 5.89 | 3000 | remaining at 1 h [5]: 76%; remaining at 1 h [9]: 88%
22 | O=[N+]([O-])c1cn2c(n1)OC[C@@H](OCC#Cc1ccc(-c3ccc(C(F)(F)F)cc3)cn1)C2 | > 435 | < 4.00 | 6.64 | 590 | 0.33 (≈ 0.743 µM) | < 5.00 | > 73 | < 4.43 | 97 | 6.29 | 1700 | inhibition at […] (Trypanosoma cruzi [12]): 48%
23 | O=[N+]([O-])c1cn2c(n1)OC[C@H](OCC#Cc1ccc(OC(F)(F)F)cc1)C2 | – | – | – | – | – | < 5.00 | > 195 | < 4.43 | 99 | 6.72 | 440 | –
24 | CC1(COCc2ccc(OCc3ccccc3)cc2)Cn2cc([N+](=O)[O-])nc2S1(=O)=O (stereo unspecified) | > 1200 | < 4.00 | 7.08 | 240 | < 0.1 | – | – | – | – | – | – | inhibition at 3.3 µg/mL (Trypanosoma cruzi [18]): 59%; half-life at 1 h [15]: 0.417 h
